The text below walks through data of ChEMBL document CHEMBL5329154, “Novel 1,2,4-oxadiazole compounds as PPAR-α ligand agonists: a new strategy for the design of antitumour compounds” (RSC Med Chem, 2023).

The nature of series [1]: Cytotoxicity against human WPMY-1 cells assessed as reduction in cell viability incubated for 72 hrs under normoxic condition by SRB assay. The class given is toxicity, cell-based. A digest of the protocol:
(§1)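 Cells in DMEM with 2 mM L-glutamine, 10% FBS, penicillin and streptomycin at 37 °C, 5% CO2. Tumour cells (A498, DU-145) kept at hypoxia (1% O2); non-tumour cells (RPTEC, WPMY-1) at normoxia (20–21% O2). Seeded 2 × 10^4 cells/well, grown 12 h, then dosed 72 h at 0.20–100 μM (ten twofold steps, 0.5% DMSO). Fixed in cold 10% TCA, stained with 0.4% SRB, dye solubilised in 10 mM Tris, OD read at 540 nm. CC50 from non-linear regression.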
Background: Sulforhodamine B stains cellular protein and so reports cell mass.

Series [2] is described as follows: Cytotoxicity against human RPTEC assessed as reduction in cell viability incubated for 72 hrs under normoxic condition by SRB assay. The class given is toxicity, cell-based. Particulars: RPTEC cells. A digest of the protocol:
as §1

Another series deals with DU-145. As to the kind of experiment: Cytotoxicity against human DU-145 cells assessed as reduction in cell viability incubated for 72 hrs under hypoxic condition by SRB assay. The class given is functional. The gist of the method: as §1
Another series deals with A498. As to the kind of experiment: Cytotoxicity against human A498 cells assessed as reduction in cell viability incubated for 72 hrs under hypoxic condition by SRB assay. The class given is functional. The gist of the method: as §1
Series [3] concerns the target T1, Peroxisome proliferator-activated receptor alpha (Homo sapiens, UniProt Q07869).
T1 sequence (Q07869 whole entry): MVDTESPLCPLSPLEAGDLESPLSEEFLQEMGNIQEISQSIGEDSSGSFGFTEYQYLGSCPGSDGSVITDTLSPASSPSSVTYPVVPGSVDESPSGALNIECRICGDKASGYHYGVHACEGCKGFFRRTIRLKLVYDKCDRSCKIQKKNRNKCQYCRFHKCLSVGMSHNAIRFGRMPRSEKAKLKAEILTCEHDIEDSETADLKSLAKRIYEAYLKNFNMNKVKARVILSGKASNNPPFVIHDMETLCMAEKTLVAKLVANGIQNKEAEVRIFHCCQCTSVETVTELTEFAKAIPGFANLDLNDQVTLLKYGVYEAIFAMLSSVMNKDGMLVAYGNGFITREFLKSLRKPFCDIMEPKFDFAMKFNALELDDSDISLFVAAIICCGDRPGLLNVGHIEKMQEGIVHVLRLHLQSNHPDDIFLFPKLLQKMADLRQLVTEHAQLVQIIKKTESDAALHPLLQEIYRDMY
As to the kind of experiment: Agonist activity at GAL4-tagged PPARalpha in human A498 cells assessed as transcriptional activation incubated for 72 hrs under hypoxic condition by luciferase assay. The class given is cell-based.

Series [4] deals with T1, Peroxisome proliferator-activated receptor alpha. Description: Agonist activity at GAL4-tagged PPARalpha in human RPTEC assessed as transcriptional activation incubated for 72 hrs under normoxic condition by luciferase assay. The class given is cell-based.
For series [5] the target is unchanged. Description: Agonist activity at GAL4-tagged PPARalpha in human WPMY-1 cells assessed as transcriptional activation incubated for 72 hrs under normoxic condition by luciferase assay. The class given is cell-based.
Series [6] shares this target. Description: Agonist activity at GAL4-tagged PPARalpha in human DU-145 cells assessed as transcriptional activation incubated for 72 hrs under hypoxic condition by luciferase assay. The class given is cell-based.

One may read the CC50 as the concentration at which the toxic effect on the cells reaches its halfway point. In the case of `c1cncc(-c2noc(-c3ccoc3)n2)c1`, the CC50 at 72 h in series [1] is 62.5 µM; in series [2], 54.8 µM. Also, the CC50 with DU-145 worked out at 1830 nM; in the series with A498, 1520 nM.

The EC50 is the concentration that produces a half-maximal response. For the compound `C1=CC(c2nc(-c3cccnc3)no2)CC1` (stereo unspecified), the figures for the CC50 at 72 h in series [1] and in series [2] were 88 µM and 74.8 µM, respectively. In addition, the EC50 in series [3] amounted to 470 nM; in series [4] it was 210 nM; in series [5], 730 nM; in series [6], 1500 nM. The cytotoxic concentration (CC50) in the series on DU-145 worked out at 1810 nM; in the series with A498, 1530 nM.

As for `Cn1ccc(-c2nc(-c3cccnc3)no2)c1`, the figures for the CC50 at 72 h in series [1] and in series [2] were 91.8 µM and 87.2 µM, respectively. Also, the figures for the CC50 in the series on DU-145 and in the series with A498 were 3460 nM and 2010 nM, respectively.

In the case of `c1cncc(-c2noc(-c3nc[nH]n3)n2)c1`, the CC50 at 72 h in series [1] came to 98.1 µM; in series [2], 93.6 µM. Moreover, the figures for the CC50 in the series with DU-145 and with A498 were 5730 nM and 3910 nM, respectively.

On to `C1=C(c2nc(-c3cccnc3)no2)CCC1`, for which the CC50 at 72 h in series [1] turned out to be 81.3 µM; in series [2] it was 68.4 µM. The CC50 with DU-145 worked out at 1680 nM; in the series on A498, 1390 nM.

On to `Cc1cccc(Nc2cc(Cl)nc(CSC(=O)O)n2)c1C`, for which the results for the CC50 at 72 h in series [1] and in series [2] were 62.9 µM and 54.1 µM, respectively. Besides, the CC50 turned out to be 3210 nM with DU-145 and 2940 nM in the series on A498.

As for `c1cncc(-c2noc(-c3ncsn3)n2)c1`, the CC50 at 72 h in series [1] is 53.7 µM; in series [2], 45.5 µM. Also, the CC50 with DU-145 is 2790 nM; in the series with A498 it was 2200 nM.

Turning to `c1cncc(-c2noc(-c3nnsn3)n2)c1`, the CC50 at 72 h in series [1] stood at 46.7 µM; in series [2], 38.7 µM. Moreover, the CC50 worked out at 1450 nM in the series with DU-145 and 1210 nM with A498.

Regarding `c1cncc(-c2noc(C3CCCC3)n2)c1`, the CC50 at 72 h in series [1] came to 96.4 µM; in series [2], 84.4 µM. The CC50 is 2810 nM with DU-145 and 1790 nM with A498.

On to `c1cncc(-c2noc(-c3cc[nH]c3)n2)c1`, for which the values for the CC50 at 72 h in series [1] and in series [2] were 96.9 µM and 92 µM, respectively. The figures for the CC50 in the series on DU-145 and in the series with A498 were 3970 nM and 2520 nM, respectively.

On to `c1cncc(-c2noc(-c3ncon3)n2)c1`, for which the CC50 at 72 h in series [1] was determined as 77.7 µM; in series [2], 67.5 µM. In addition, the values for the CC50 in the series with DU-145 and in the series with A498 were 3430 nM and 3760 nM, respectively.

`c1cncc(-c2noc(-c3nn[nH]n3)n2)c1`: the CC50 at 72 h in series [1] worked out at 99.2 µM; in series [2] it was 95.2 µM. The CC50 is 7490 nM in the series with DU-145 and 5280 nM in the series on A498.

As for `c1cncc(-c2noc(-c3ccsc3)n2)c1`, the figures for the CC50 at 72 h in series [1] and in series [2] were 71.1 µM and 63.3 µM, respectively. Further, the CC50 in the series with DU-145 came out at 1570 nM; in the series on A498, 1320 nM.

With `CCCCCc1nc(-c2cccnc2)no1`, the half-maximal cytotoxic concentration (CC50) at 72 h is 92.7 µM in series [1] and 81.7 µM in series [2]. Besides, the values for the cytotoxic concentration (CC50) in the series on DU-145 and in the series on A498 were 1930 nM and 1660 nM, respectively.

Consider `c1cncc(-c2noc(-c3nnon3)n2)c1`, for which the values for the CC50 at 72 h in series [1] and in series [2] were 70.1 µM and 61.2 µM, respectively. The values for the CC50 in the series on DU-145 and in the series with A498 were 2630 nM and 2640 nM, respectively.

On to `C1=CC(c2nc(-c3cccnc3)no2)=CC1`, for which the CC50 at 72 h in series [1] turned out to be 78.6 µM; in series [2], 66.7 µM. In addition, the CC50 in the series with DU-145 was found to be 1630 nM; with A498, 1370 nM.

As to `Cn1cnc(-c2nc(-c3cccnc3)no2)n1`, the results for the CC50 at 72 h in series [1] and in series [2] were 94.9 µM and 90.9 µM, respectively. Also, the figures for the cytotoxic concentration (CC50) in the series with DU-145 and in the series with A498 were 6820 nM and 4830 nM, respectively.

Turning to `Cn1nnc(-c2nc(-c3cccnc3)no2)n1`, the CC50 at 72 h in series [1] came to 93.4 µM; in series [2], 89 µM. Moreover, the CC50 in the series with DU-145 was 5140 nM; in the series with A498, 3420 nM.
